Measured values: ChEMBL document CHEMBL1148762, “Lysosome and HER3 (ErbB3) selective anticancer agent kahalalide F: semisynthetic modifications and antifungal lead-exploration studies” (J Med Chem, 2007)
In brackets after ≈: the same amount, converted by molar mass.

Columns and labels:
Fusarium solani [1] = assay: Antimicrobial activity against Fusarium solani at 0.3 uM after 48 hrs by microtiter assay; assay type: functional
Method in brief: (§1)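 96-well microdilution broth assay with conidia (3 × 10^5 conidia/mL, harvested from 7-day PDA cultures and filtered) against F. oxysporum, F. proliferatum and F. solani at 0.3, 3 and 30 µM. Plates were held at 24 ± 1 °C under a 12 h photoperiod. Growth was read at 620 nm at 24, 48 and 72 h and reported as percent inhibition from mean absorbance with standard error.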

PC-3 = assay: Cytotoxicity against human PC3 cells; assay type: functional
Method in brief: (§2)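 NCI Developmental Therapeutics Program cell panel. GI50 is the concentration that reduces growth of treated cells to half that of untreated controls. TGI is the concentration that completely halts growth.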

Fusarium proliferatum [2] = assay: Antimicrobial activity against Fusarium proliferatum at 30 uM after 72 hrs by microtiter assay; assay type: functional; method in brief: as §1
Fusarium proliferatum [3] = assay: Antimicrobial activity against Fusarium proliferatum at 3 uM after 72 hrs by microtiter assay; assay type: functional; method in brief: as §1
Fusarium solani [4] = assay: Antimicrobial activity against Fusarium solani at 30 uM after 72 hrs by microtiter assay; assay type: functional; method in brief: as §1
Hs-578T = assay: Cytotoxicity against human HS578T cells; assay type: functional; method in brief: as §2
KM12 = assay: Cytotoxicity against human KM12 cells; assay type: functional; method in brief: as §2
Fusarium oxysporum [5] = assay: Antimicrobial activity against Fusarium oxysporum at 3 uM after 48 hrs by microtiter assay; assay type: functional; method in brief: as §1
Fusarium oxysporum [6] = assay: Antimicrobial activity against Fusarium oxysporum at 30 uM after 72 hrs by microtiter assay; assay type: functional; method in brief: as §1
A549 = assay: Cytotoxicity against human A549 cells; assay type: functional; method in brief: as §2
HT-29 = assay: Cytotoxicity against human HT29 cells; assay type: functional; method in brief: as §2
Fusarium solani [7] = assay: Antimicrobial activity against Fusarium solani at 3 uM after 72 hrs by microtiter assay; assay type: functional; method in brief: as §1
Fusarium solani [8] = assay: Antimicrobial activity against Fusarium solani at 0.3 uM after 72 hrs by microtiter assay; assay type: functional; method in brief: as §1
Fusarium oxysporum [9] = assay: Antimicrobial activity against Fusarium oxysporum at 3 uM after 72 hrs by microtiter assay; assay type: functional; method in brief: as §1
SK-OV-3 = assay: Cytotoxicity against human SK-OV3 cells; assay type: functional; method in brief: as §2
[10] = tested on: Mycobacterium tuberculosis; assay: Antibacterial activity against Mycobacterium tuberculosis H37Rv at 16 ug/mL by micro plate alamar blue assay; assay type: functional
Method in brief: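 M. tuberculosis H37Rv ATCC 27294 grown in BACTEC 12B medium; microplate Alamar blue assay (MABA). Primary screen at a single concentration of 16 µg/mL, read as percent inhibition.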

HCC 2998 = assay: Cytotoxicity against human HCC2998 cells; assay type: functional; method in brief: as §2
Fusarium oxysporum [11] = assay: Antimicrobial activity against Fusarium oxysporum at 30 uM after 48 hrs by microtiter assay; assay type: functional; method in brief: as §1
Fusarium solani [12] = assay: Antimicrobial activity against Fusarium solani at 30 uM after 48 hrs by microtiter assay; assay type: functional; method in brief: as §1
Fusarium proliferatum [13] = assay: Antimicrobial activity against Fusarium proliferatum at 3 uM after 48 hrs by microtiter assay; assay type: functional; method in brief: as §1
Fusarium proliferatum [14] = assay: Antimicrobial activity against Fusarium proliferatum at 0.3 uM after 72 hrs by microtiter assay; assay type: functional; method in brief: as §1
DU-145 = assay: Cytotoxicity against human DU145 cells; assay type: functional; method in brief: as §2
T47D = assay: Cytotoxicity against human T47D cells; assay type: functional; method in brief: as §2
Fusarium solani [15] = assay: Antimicrobial activity against Fusarium solani at 3 uM after 48 hrs by microtiter assay; assay type: functional; method in brief: as §1
SNB-75 = assay: Cytotoxicity against human SNB75 cells; assay type: functional; method in brief: as §2
RPMI-8226 = assay: Cytotoxicity against human RPMI8226 cells; assay type: functional; method in brief: as §2
HCT-15 = assay: Cytotoxicity against human HCT15 cells; assay type: functional; method in brief: as §2
COLO 205 = assay: Cytotoxicity against human COLO205 cells; assay type: functional; method in brief: as §2
Fusarium oxysporum [16] = assay: Antimicrobial activity against Fusarium oxysporum at 0.3 uM after 48 hrs by microtiter assay; assay type: functional; method in brief: as §1
UACC-257 = assay: Cytotoxicity against human UACC257 cells; assay type: functional; method in brief: as §2
ACHN = assay: Cytotoxicity against human ACHN cells; assay type: functional; method in brief: as §2
Fusarium oxysporum [17] = assay: Antimicrobial activity against Fusarium oxysporum at 0.3 uM after 72 hrs by microtiter assay; assay type: functional; method in brief: as §1
NCI-H322M = assay: Cytotoxicity against human NCI-H322M cells; assay type: functional; method in brief: as §2
Fusarium proliferatum [18] = assay: Antimicrobial activity against Fusarium proliferatum at 0.3 uM after 48 hrs by microtiter assay; assay type: functional; method in brief: as §1
Fusarium proliferatum [19] = assay: Antimicrobial activity against Fusarium proliferatum at 30 uM after 48 hrs by microtiter assay; assay type: functional; method in brief: as §1
Aspergillus fumigatus = assay: Antimicrobial activity against Aspergillus fumigatus ATCC 90906; assay type: functional, organism-based
[20] = tested on: Mycobacterium intracellulare; assay: Antimicrobial activity against Mycobacterium intracellular ATCC 23068; assay type: functional, organism-based
Cryptococcus neoformans = assay: Antimicrobial activity against Cryptococcus neoformans ATCC 90113; assay type: functional, organism-based
Candida albicans = assay: Antimicrobial activity against Candida albicans ATCC 90028; assay type: functional, organism-based

`C/C=C1\NC(=O)[C@H](Cc2ccccc2)NC(=O)[C@@H](C(C)C)NC(=O)[C@@H]([C@@H](C)CC)NC(=O)[C@H](NC(=O)[C@H](NC(=O)[C@H](CCCNC(=O)c2cc3ccc(N(CC)CC)cc3oc2=O)NC(=O)[C@H]2CCCN2C(=O)[C@H](NC(=O)[C@@H](NC(=O)[C@@H](NC(=O)[C@H](NC(=O)CCCC(C)C)C(C)C)[C@@H](C)O)C(C)C)C(C)C)[C@@H](C)CC)[C@@H](C)OC(=O)[C@H](C(C)C)NC1=O` showed an inhibition at 0.3 µM (Fusarium solani [1]) of 0%, a GI50 (PC-3) of 3.7 µM and a TGI (PC-3) of 21.8 µM. It also gave an inhibition at 30 µM (Fusarium proliferatum [2]) of 0%, an inhibition at 3 µM (Fusarium proliferatum [3]) of 0% and an inhibition at 30 µM (Fusarium solani [4]) of 0%. The GI50 (Hs-578T) was 3.03 µM, the TGI (Hs-578T) was over 100 µM and the GI50 (KM12) was 0.413 µM. The TGI (KM12) was 3.07 µM, the inhibition at 3 µM (Fusarium oxysporum [5]) was 0% and the inhibition at 30 µM (Fusarium oxysporum [6]) was 0%. For the same compound, the GI50 (A549) was 13.7 µM, the TGI (A549) was over 100 µM and the GI50 (HT-29) was 2.39 µM. It also gave a TGI (HT-29) of over 100 µM, an inhibition at 3 µM (Fusarium solani [7]) of 0% and an inhibition at 0.3 µM (Fusarium solani [8]) of 0%. The inhibition at 3 µM (Fusarium oxysporum [9]) was 0%, the GI50 (SK-OV-3) was 2.55 µM and the TGI (SK-OV-3) was 20.2 µM. The inhibition at 16 µg/mL [10] was 46%, the GI50 (HCC 2998) was 2.27 µM and the TGI (HCC 2998) was 11.4 µM. It also gave an inhibition at 30 µM (Fusarium oxysporum [11]) of 0%, an inhibition at 30 µM (Fusarium solani [12]) of 0% and an inhibition at 3 µM (Fusarium proliferatum [13]) of 0%. For the same compound, the inhibition at 0.3 µM (Fusarium proliferatum [14]) was 0%, the GI50 (DU-145) was 0.33 µM and the TGI (DU-145) was 1.83 µM. For the same compound, the GI50 (T47D) was 0.518 µM, the TGI (T47D) was 2.83 µM and the inhibition at 3 µM (Fusarium solani [15]) was 0%. For the same compound, the GI50 (SNB-75) was 2.11 µM, the TGI (SNB-75) was 6.87 µM and the GI50 (RPMI-8226) was 40.1 µM. The TGI (RPMI-8226) was over 100 µM, the GI50 (HCT-15) was 0.964 µM and the TGI (HCT-15) was 17.7 µM. For the same compound, the GI50 (COLO 205) was 4.52 µM, the TGI (COLO 205) was over 100 µM and the inhibition at 0.3 µM (Fusarium oxysporum [16]) was 0%. The GI50 (UACC-257) was over 100 µM, the TGI (UACC-257) was over 100 µM and the GI50 (ACHN) was 26.4 µM. For the same compound, the TGI (ACHN) was 69.8 µM, the inhibition at 0.3 µM (Fusarium oxysporum [17]) was 0% and the GI50 (NCI-H322M) was 0.165 µM. For the same compound, the TGI (NCI-H322M) was 0.49 µM, the inhibition at 0.3 µM (Fusarium proliferatum [18]) was 0% and the inhibition at 30 µM (Fusarium proliferatum [19]) was 0%.
In the case of `C/C=C1\NC(=O)[C@H](Cc2ccccc2)NC(=O)[C@@H](C(C)C)NC(=O)[C@@H]([C@@H](C)CC)NC(=O)[C@H](NC(=O)[C@H](NC(=O)[C@H](CCCNCc2ccc(F)cc2)NC(=O)[C@H]2CCCN2C(=O)[C@H](NC(=O)[C@@H](NC(=O)[C@@H](NC(=O)[C@H](NC(=O)CCCC(C)C)C(C)C)[C@@H](C)O)C(C)C)C(C)C)[C@@H](C)CC)[C@@H](C)OC(=O)[C@H](C(C)C)NC1=O`, the inhibition at 0.3 µM (Fusarium solani [1]) is reported as 0%, the GI50 (PC-3) is reported as 0.142 µM and the TGI (PC-3) is reported as 0.287 µM. For the same compound, the inhibition at 30 µM (Fusarium proliferatum [2]) was 96.1%, the inhibition at 3 µM (Fusarium proliferatum [3]) was 0% and the MFC (Aspergillus fumigatus) was over 20 µM. It also gave an MIC (Aspergillus fumigatus) of over 20 µM, an MBC [20] of over 20 µM and an MIC [20] of over 20 µM. It also gave an inhibition at 30 µM (Fusarium solani [4]) of 97.3%, a GI50 (Hs-578T) of 0.212 µM and a TGI (Hs-578T) of 0.695 µM. The MFC (Cryptococcus neoformans) was 10 µM (≈ 15.9 µg/mL), the MIC (Cryptococcus neoformans) was 10 µM (≈ 15.9 µg/mL) and the GI50 (KM12) was 0.179 µM. It also gave a TGI (KM12) of 0.379 µM, an inhibition at 3 µM (Fusarium oxysporum [5]) of 0% and an inhibition at 30 µM (Fusarium oxysporum [6]) of 94.3%. For the same compound, the GI50 (A549) was 0.161 µM, the TGI (A549) was 0.34 µM and the GI50 (HT-29) was 0.151 µM. It also gave a TGI (HT-29) of 0.288 µM, an inhibition at 3 µM (Fusarium solani [7]) of 0% and an inhibition at 0.3 µM (Fusarium solani [8]) of 0%. For the same compound, the inhibition at 3 µM (Fusarium oxysporum [9]) was 0%, the GI50 (SK-OV-3) was 0.183 µM and the TGI (SK-OV-3) was 0.387 µM. It also gave an inhibition at 16 µg/mL [10] of 77%, a GI50 (HCC 2998) of 0.201 µM and a TGI (HCC 2998) of 0.517 µM. The inhibition at 30 µM (Fusarium oxysporum [11]) was 96.6%, the inhibition at 30 µM (Fusarium solani [12]) was 97.3% and the inhibition at 3 µM (Fusarium proliferatum [13]) was 0%. It also gave an inhibition at 0.3 µM (Fusarium proliferatum [14]) of 0%, a GI50 (DU-145) of 0.112 µM and a TGI (DU-145) of 0.23 µM. For the same compound, the GI50 (T47D) was 0.161 µM, the TGI (T47D) was 0.333 µM and the inhibition at 3 µM (Fusarium solani [15]) was 16.5%. For the same compound, the GI50 (SNB-75) was 0.265 µM, the TGI (SNB-75) was 0.655 µM and the GI50 (RPMI-8226) was 0.475 µM. The TGI (RPMI-8226) was 1.78 µM, the MFC (Candida albicans) was over 20 µM and the MIC (Candida albicans) was over 20 µM. For the same compound, the GI50 (HCT-15) was 0.151 µM, the TGI (HCT-15) was 0.289 µM and the GI50 (COLO 205) was 0.156 µM. The TGI (COLO 205) was 0.315 µM, the inhibition at 0.3 µM (Fusarium oxysporum [16]) was 0% and the GI50 (ACHN) was 1.08 µM. The TGI (ACHN) was 2.06 µM, the inhibition at 0.3 µM (Fusarium oxysporum [17]) was 0% and the GI50 (NCI-H322M) was 0.203 µM. It also gave a TGI (NCI-H322M) of 0.429 µM, an inhibition at 0.3 µM (Fusarium proliferatum [18]) of 0% and an inhibition at 30 µM (Fusarium proliferatum [19]) of 97.5%.
